{"data": "Published values from different studies", "note": "Compare with care: the assays were run in different laboratories."}
{"SMILES": "Cc1cc(Nc2cc(N3CCN(C)CC3)nc(/C=C/c3ccccc3)n2)n[nH]1", "test system": "human, plasma", "conditions": "oral, 60 mg/m², patients", "measurement": "Vd/F", "value": "1710 L"}
{"SMILES": "COC(=O)C1CCN(C(=O)c2ccc(NCc3cnc4nc(N)nc(N)c4n3)cn2)CC1", "tested on": "Cytochrome P450 3A4 (CYP3A4, Homo sapiens, UniProt P08684)", "test": "enzyme activity, inhibitor, luciferase", "conditions": "10 µM", "measurement": "inhibition", "value": "-7.93%"}
{"SMILES": "COc1cc(C(=O)NC2CCN(C)CC2)c(F)cc1Nc1ncc(C(F)(F)F)c(Oc2cccc3c2C(=O)N(C)C3)n1", "test system": "human, plasma", "conditions": "oral, 200 mg, multiple doses, once daily, patients", "measurement": "Vd/F", "value": "290 L"}
{"SMILES": "CCOC(=O)C1CCCN1C(=O)c1ccc(NCc2cnc3nc(N)nc(N)c3n2)cc1 (centres unmarked)", "tested on": "Cytochrome P450 1A2 (CYP1A2, Homo sapiens, UniProt P05177)", "test": "enzyme activity, inhibitor, luciferase", "conditions": "10 µM", "measurement": "inhibition", "value": "-16%"}
{"SMILES": "CCNc1nc(Nc2ccc(F)c(Cl)c2)c2ccccc2n1", "tested on": "Vero", "test": "cell growth or viability, MTT", "conditions": "250 µg/mL", "measurement": "viability", "value": "20.6%"}
{"SMILES": "CC(C)(C)c1ccc(O)c(CN(Cc2cc(C(C)(C)C)ccc2O)C2CCC(NC(N)=O)CC2)c1 (centres unmarked)", "test system": "male C57BL/6 mouse, plasma", "conditions": "intraperitoneal, 25 mg/kg, single dose", "measurement": "Cmax", "value": "3620 ng/mL"}
{"SMILES": "Cn1cnc2c1c(=O)n(CC(=O)Nc1c(Cl)cccc1Cl)c(=O)n2C", "tested on": "Vero", "test": "cell growth or viability, MTT", "conditions": "500 µg/mL", "measurement": "viability", "value": "25.3%"}
{"SMILES": "O=S(=O)(NNc1nnc(Cl)c2ccccc12)c1ccc(F)cc1", "tested on": "Vero", "test": "cell growth or viability, MTT", "conditions": "62.5 µg/mL", "measurement": "viability", "value": "88.2%"}
